Compound activity: PubChem BioAssay, several laboratories
Compounds with a hit are over-represented: about 7.2% of the library has one in this group of screens.
PostGolgi yeast – growth inhibition of a yeast mutant, post-Golgi transport screen. post-Golgi transport phenotypic cell assay. inhibition, % at 10 µM. 98,000 compounds, 0.9% hits;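 further: yeast cells grown in 1536-well plates; yeast grown about 18 h at 30C before absorbance read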
PLAP activator – human PLAP activation. P05187. purified PLAP enzyme, luminescent substrate read-out; hits give high values. activation fold at 20 µM. 96,000 compounds, 1.2% hits; in the data active means activation fold above about 2
Target sequence (P05187 whole entry, looked up): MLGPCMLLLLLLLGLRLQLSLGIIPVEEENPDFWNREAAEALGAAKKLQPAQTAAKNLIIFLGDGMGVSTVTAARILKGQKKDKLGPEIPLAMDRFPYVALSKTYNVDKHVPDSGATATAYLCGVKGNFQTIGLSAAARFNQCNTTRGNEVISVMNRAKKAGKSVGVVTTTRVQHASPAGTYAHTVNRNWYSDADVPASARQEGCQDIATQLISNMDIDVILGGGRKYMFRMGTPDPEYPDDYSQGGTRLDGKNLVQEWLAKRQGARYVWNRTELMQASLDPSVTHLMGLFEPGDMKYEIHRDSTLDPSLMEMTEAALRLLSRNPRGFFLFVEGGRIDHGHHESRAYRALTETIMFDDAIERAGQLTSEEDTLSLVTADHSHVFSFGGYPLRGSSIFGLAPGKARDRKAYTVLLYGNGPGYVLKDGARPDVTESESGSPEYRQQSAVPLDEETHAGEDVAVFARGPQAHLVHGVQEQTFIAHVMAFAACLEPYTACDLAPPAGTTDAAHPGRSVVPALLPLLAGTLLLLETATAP
PostGolgi ctrl – yeast control strain growth, post-Golgi counter-screen. 98,000 compounds, 5% hits. inhibition, % at 10 µM. efflux-deficient yeast background strain, growth absorbance A615, 16 h
tolC growth inh – blocks growth of E. coli BW25113 tolC mutant; OD615; growth inhibition, % at 10 µM (by protocol); 65,000 compounds, 2.2% hits; AID 573;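 active means growth inhibition at or above a cutoff equal to the mean over every tested compound plus 3 SD, cut at about 60% in these data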;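 further: growth measured after 20 h incubation at 37 °C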
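Test system – E. coli BW25113 ΔtolC::kan, tolC deletion mutant strain · Detection – OD at 615 nm · Buffer or medium – LB with kanamycin 50 µg/mL · Times – 20 h compound exposure of bacteria at 37 °C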
Ecoli WT expand – E. coli BW25113 growth inhibition, expanded screen; OD600 absorbance; growth inhibition, % at 100 µM; 98,000 compounds, 0.15% hits; AID 710;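 active means growth inhibition above about 50% at one test dose, limit read from the data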;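 further: growth measured after 20 h incubation at 37 °C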
Numbers stand for hits; n = inactive; x = no result shown. Unless noted, no stated cut-off is given here; in the data, active means inhibition above about 30%; inactive means the rest.

SMILES	PostGolgi yeast	PLAP activator	PostGolgi ctrl	tolC growth inh	Ecoli WT expand
Cn1cccc1Cc1nnc(SCC(=O)Nc2ccc(F)cc2)n1-c1ccc(F)cc1	n	n	n	n	n
CCOC(=O)c1c(C)c(C(=O)Nc2cc(OC)ccc2OC)c(C)n1CC	n	n	n	68.0	n
Cc1ccc(C)c(-n2nnnc2SCC(=O)NCCC2=CCCCC2)c1	n	n	39	n	n
O=c1[nH]c2ccccc2n1CCCSCCCn1c(=O)[nH]c2ccccc21	x	n	x	n	x
CC1CCCCN1C(=O)Cn1cc(C(=O)c2ccco2)c2ccccc21 (stereo not drawn)	n	n	n	n	n
Cc1ccc(-n2c(Cc3cccn3C)nnc2SCC(=O)Nc2ccc3c(c2)OCO3)cc1	n	n	n	n	n
Cc1ccc(-c2csc3nnc(SCC(=O)Nc4nsc(-c5ccccc5)n4)n23)cc1	n	n	41	n	n
C/C=C/Cn1c(SCc2ccc(Cl)cc2)nc2c1c(=O)[nH]c(=O)n2C	n	n	43.4	n	n
Cc1ccc(C(=O)CSc2nnc(CNc3ccc(C)cc3C)o2)cc1	n	n	n	n	n
CCOc1ccc2nc(NC(=O)C(CCSC)NS(=O)(=O)c3cccs3)sc2c1 (stereo not drawn)	n	2.4	n	n	n
Cc1ccc2nc3sc(C(=O)N4CCCc5ccccc54)c(N)c3cc2c1	n	n	50	x	n
CCOC(=O)N1CCC(N(C(=O)Nc2ccc(CC)cc2)C(C)CC)CC1 (stereo not drawn)	n	n	30.1	n	n
C=CCn1c(N)c(C(=O)Nc2cccc(C)c2)c2nc3ccccc3nc21	n	n	35.0	x	n
COc1ccc(C2(O)CCN(CCCCOc3ccccc3)CC2)cc1	n	2.1	n	n	n
O=C1N[C@@H](Cc2ccccc2)C(=O)N1CCN1CCOCC1	n	n	n	x	n
O=C1N2c3ccccc3CCc3cccc(c32)C1(O)C(F)(F)F (stereo not drawn)	n	n	49.6	n	n
Cn1cccc1Cc1nnc(SCC(=O)Nc2ccc(Cl)cc2)n1-c1ccc(F)cc1	n	n	n	70.8	n
CCOc1ccccc1N1CC(C(=O)Nc2ccccc2N2CCOCC2)CC1=O (stereo not drawn)	n	n	n	n	n
Cc1ccc(-c2nc(NC(=O)CSc3nnnn3-c3ccccc3)ns2)cc1	n	n	48	n	n
c1ccc2c(c1)oc1c(N3CCN(Cc4ccc5c(c4)OCO5)CC3)ncnc12	n	n	n	100	n
Cc1csc(NC(=O)C(CC(C)C)NS(=O)(=O)c2ccc3c(c2)oc(=O)n3C)n1 (stereo not drawn)	n	2.3	n	n	n
CCc1nnc(NC(=O)c2ccc(S(=O)(=O)N3CCCCC3C)cc2)s1 (stereo not drawn)	n	n	n	n	n
S=c1[nH]nc(-c2ccco2)n1/N=C/C=C/c1ccccc1	n	n	n	x	n
COCCN1C(=O)C(=O)/C(=C(/O)c2ccc(OCC(C)C)cc2)C1c1cccnc1 (stereo not drawn)	x	x	x	n	x
CCc1ccc(S(=O)(=O)Nc2ccc(-c3nc4cccnc4s3)cc2)s1	n	n	n	x	n
SMILES	PostGolgi yeast	PLAP activator	PostGolgi ctrl	tolC growth inh	Ecoli WT expand
CC(O)C(=O)NCCOCCOCCNC(=O)C(C)O (stereo not drawn)	n	n	n	n	n
Clc1ccc(SCCn2ccnc2)cc1	n	n	n	n	n
Cc1nc2cccc(C(=O)NCc3ccccc3)c2o1	n	n	n	n	n
CC(=O)N(C)c1ccc(OCC(O)Cn2c3ccc(Cl)cc3c3cc(Cl)ccc32)cc1 (stereo not drawn)	73.2	n	57.1	x	n
O=C(CSc1nnc2scc(-c3ccccc3)n12)Nc1nsc(-c2ccccc2)n1	n	n	n	62	n
Cc1ccc(NC(=S)NNC(=O)Cn2nc([N+](=O)[O-])cc2C)cc1	n	2	n	x	n
O=C(c1cccs1)c1coc2ccc(O)c(CN(CCO)CCO)c12	n	2.4	n	x	n
CCOC(=O)c1cc2sccc2n1CC(=O)N1CCCc2ccccc21	n	n	n	100.0	n
O=c1n(-c2ccccc2)c(=O)n(Cc2ccccn2)n1Cc1ccccn1	n	n	n	n	n
COc1cccc(C(=O)N2CCN(C3CCC(c4ccccc4)CC3)CC2)c1OC (stereo not drawn)	93.6	n	54.4	n	n
CCOC(=O)N1CCN(c2nc(C)c3c(n2)CC(C)CC3=O)CC1 (stereo not drawn)	n	n	n	n	n
Cn1cnnc1SCC(=O)N1N=C2/C(=C/c3ccco3)CCCC2C1c1ccco1 (stereo not drawn)	n	n	n	x	n
Cc1cc(C)n2c(SCc3c(C)noc3C)nnc2n1	x	x	x	n	x
CCCCc1c(O)c2ccccc2[nH]c1=O	n	n	43.4	n	n
O=C(Cn1nnc(-c2ccccc2Cl)n1)NCc1ccc2c(c1)OCO2	n	n	n	x	n
CCn1c(SCC(=O)NCc2cccs2)nc2c1c(=O)n(C)c(=O)n2C	n	n	n	n	n
Cc1cc(C)n(-c2nc(-n3nc(C)cc3C)c3c4c(sc3n2)COC(C)(C)C4)n1	n	n	n	n	n
CCOC(=O)Cn1c(=O)oc2cc(S(=O)(=O)NCCc3ccc(OCC)c(OCC)c3)ccc21	n	n	n	n	n
COc1ccc(N2CC(O)=C(c3nc(C)cs3)C2=N)cc1	n	2	n	n	n
Cc1ccc(CN2CCN(CC3CC4C=CC3C4)CC2)cc1 (stereo not drawn)	n	n	n	x	n
COc1ccc(-c2[nH]ncc2-c2ccc3c(c2)OCCO3)c(O)c1	n	2.1	n	98.4	n
Cc1cc(S(=O)(=O)Nc2ccc(N(C)C)cc2)c(C)s1	n	n	48	x	n
O=C(CSc1nnc2scc(-c3ccccc3)n12)Nc1nsc(-c2ccc(Cl)cc2)n1	x	x	x	n	x
FC(F)(F)c1cccc(-c2nnc(-c3ccccc3)c(N3CCOCC3)n2)c1	n	n	35.0	x	n
Cc1cc(C(C)(C)C)oc1C(=O)N(CC(=O)NC1CCCC1)Cc1ccccc1Cl	n	n	30.8	x	n
SMILES	PostGolgi yeast	PLAP activator	PostGolgi ctrl	tolC growth inh	Ecoli WT expand
Cc1noc(C)c1S(=O)(=O)N(CC(=O)N1CCCCCC1)c1ccc(C(C)C)cc1	n	n	32	n	n
CCOc1ccccc1CNC(=O)CCN1C(=O)COc2ccccc21	n	n	44.3	n	n
O=S(=O)(c1ccc(OCC(O)CN2CCN(c3ccccc3)CC2)cc1)N1CCOCC1 (stereo not drawn)	n	n	n	n	n
Cc1ccc(SC/C(O)=C(\C#N)c2nc3ccccc3n2C)cc1	n	n	37	n	n
CCCCCC(=O)N/N=C/c1ccc([N+](=O)[O-])o1	n	x	n	x	60
CCC(=O)N1CCc2cc(S(=O)(=O)N3CCc4ccccc43)ccc21	n	n	n	n	n
COc1ccccc1-c1cc(C(=O)NC(C)C)no1	n	n	n	n	n
O=C(/C=C1\NCC2c3ccccc3CCN2C1=O)c1ccccc1 (stereo not drawn)	n	n	n	x	n
CCc1ccc(N2C(=O)C3ON(c4ccccc4)C(c4ccco4)C3C2=O)cc1 (stereo not drawn)	n	n	n	n	n
COc1ccc2c(c1)C(=NO)c1cc(OC)ccc1-2	n	n	46.4	n	n
CCc1oc2ccccc2c1C(=O)CCN1CCCCC1	n	n	36	n	n
